Results reported in the EternaBench riboswitch data.

System: MS2 coat protein
Assay: apparent Kd, MS2 coat protein; higher = weaker binding; RNA-MaP array; FMN 200 µM where present
Procedure, shortened: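 Designs on Illumina sequencing-chip clusters, transcribed by stalled E. coli RNA polymerase, were exposed to SNAP-549-labelled MS2 coat protein in doubling steps from 0.7 or 1.5 nM up to 3 µM, without and then with constant ligand. The buffer held 100 mM Tris-HCl pH 7.5, 80 mM KCl, 4 mM MgCl2, BSA, DTT, yeast tRNA and Tween-20. Apparent Kd values are medians of filtered per-cluster binding-curve fits to green signal normalised to red-channel RNA signal and control-cluster median Fmax.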

[1] = designed as: OFF switch for flavin mononucleotide, no ligand
[2] = ligand present: flavin mononucleotide, designed as: OFF switch for flavin mononucleotide
[3] = designed as: ON switch for flavin mononucleotide, no ligand
[4] = ligand present: flavin mononucleotide, designed as: ON switch for flavin mononucleotide

Sequence	apparent Kd [1]	apparent Kd [2]	apparent Kd [3]	apparent Kd [4]
AGAUCGAGUGUGAGGAUAUUGACCGGACGACCCAUCGAGAAGGCACAUGAGGAUCACCCAUGUGAUUCGGCUCA	17.7 nM	26.4 nM	–	–
CGCACUAUACAUGAGGAUCACCCAUGUUAACAUGAGCUAUUCAGAAGGCAUAAUUAGAGAAUAAAUGAGGAUAUGAUUAGUGCG	–	–	34.7 nM	18.8 nM
GAGAUGUGAGGAUAUCUAGACCAUGGAAAAGCCACGGUCCGAGAGAAGGCACAUGAGGAUCACCCAUGUGAUGA	45.9 nM	171 nM	–	–
AGCUACGUUUCGUAGCAGUGUCAUCGAGAAGGCCCUGACAUGAGGAUCACCCAUGUUGUUACAUGGGAGGAUAUCGAUGAUACU	–	–	13.4 nM	5.59 nM
GCACUUGCGUAGAAGGUACAUUAUAAUUAAUUGUAAGGAUAUACAAACAUGAGGAUCACCCAUGUAAAUGGAAUUUGCAAGUGC	–	–	6.52 nM	6.36 nM
UGUCGGAGCAGAGGAUAUUACAUGAGGAUCACCCAUGUAUGAACCAAUAGCUGGAAACAGGAAUGUAAGAAGGCUGCUCCGACA	6.17 nM	30.1 nM	–	–
GACGGAUGUAUAGGAUAUGCUGAGGAUAACUCAGCAGAAGGAUACAUGAGGAUCACCCAUGUAAUAAUAAUAAUAAUAACCGUC	13.3 nM	24.1 nM	–	–
AAUAGGCUCGCGCAGGAUAUGGAUCAUUCCACAUGAGGAUCACCCAUGUUAAGGAGCCUUUGCAUCCAGAAGGGUGUUGGUCUUU	–	–	97.2 nM	17.9 nM
AGAAAGGCAGGAUAUACAUGAGGAUCACCCAUGUUAAGAAAGACGGAAACGUCAAGAAGUAGAAGGGCCAAGAA	23.4 nM	21.1 nM	–	–
GGGUUCAUGUAAGGAUAUGUAUUGUUAAUCGGAGCAGAAGGUACAUGAGGAUCACCCAUGUCAACCUAGAGCAAGGCUUCUUAG	19.7 nM	58 nM	–	–
AUCAGCUCGUCAGGAUAUACGUCACUGCGUCAGGAGUGUGGUAAGAUCACAUGAGGAUCACCCAUGUAGAAGGGACGAGCUGAU	16.6 nM	298 nM	–	–
CUAGCGGAUGUAGGAUAUCGGACUGUUUCAGUCUGAGAAGGACAUGAGGAUCACCCAUGUAUUGCUGCGUGAGUAGCACGCUAG	19.1 nM	30.2 nM	–	–
GUCAGCUCGUGAGGAUAUACAACACUGGUUCGGCAGUGUAUUAAGAUCACAUGAGGAUCACCCAUGUAGAAGGCACGAGCUGAU	13.6 nM	280 nM	–	–
GUGUCCUUAGGAUAUGUUGAGUUAUACAUGAGGAUCACCCAUGUUCCUCGGUAUUGGUCCAUAGAAGGAAGGUUGC	346 nM	337 nM	–	–
CGCGUAUGAGGAUAUGCAUAAAAGGGUGCACUGAGUCUGUGACAUGAGGAUCACCCAUGUAGAAGGCGUGCGCA	26.7 nM	73.2 nM	–	–
AGCGGCGCGGGCCACCGCAGAACCAGAAGGACAUGAGGAUCACCCAUGUAACAGAACAGGGCGGUGUAGGAUAUGGCAGGCUCG	25.1 nM	46.2 nM	–	–
AUGUUGUCAGGAUAUCGUUAAUUUAGUUGUUUGUAUUAGUUCGAGAAGGGACAUGAGGAUCACCCAUGUUUGUA	32 nM	44 nM	–	–
UACAUGAGGAUCACCCAUGUUUUGUCGUGUAUGGUAUUUAUCUAGGAUAUCAAUCUAUGUAUUUAUGAGAAGGAGAAUAUUAAU	41.8 nM	37.3 nM	–	–
CGCUACGUUUCGUAGCAGUGUCAUCGAGAAGGCCCUGACAUGAGGAUCACCCAUGUAAAAGUUCAGGAGGAUAUCGAUGAUACA	–	–	4.83 nM	4.95 nM
AGAUUUGUACAUGAGGAUCACCCAUGUUAAUAGGUGUUUGUCAGAAGGCAUUAAGAGAGAAUUAAUGAGGAUAUGAAGUUACAU	–	–	42.3 nM	21.7 nM
CUUUUGUGAGGAUAUCAGUUGUAAAUAAAUAAAAUUACUACUGAGAAGGCACAUGAGGAUCACCCAUGUUCCUC	38.1 nM	198 nM	–	–
UAUUAGUAAGGAUAUCUCGUCAUGGACGUGAGUCCAUGACGAGAGAAGGUACAUGAGGAUCACCCAUGUCUAUU	18.1 nM	19.4 nM	–	–
UUUGAGUGAGGAUAUUGCACCUCUGGGUCACCUCAGAGGUUUGAGAAGGCACAUGAGGAUCACCCAUGUUCCGC	19.7 nM	32.2 nM	–	–
